The subject of data set [1] is Jejunum. Kind of data set: Apparent hydrolytic clearance in Wistar rat jejunum at 100 uM at pH 5.4 by in-situ single-pass perfusion method. The conditions noted are these: in vivo, pH 5.4, 100 µM. It is filed as ADME, tissue-based. The essentials:
(§1)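 Rats fasted 18–24 h, anesthetized with intraperitoneal pentobarbital. Isolated cannulated jejunal segment kept at 37°C in Krebs–Henseleit buffer with 3% BSA and 10 mM glucose. Vascular perfusion with Krebs–Henseleit (pH 7.4) at 2.5 ml/min. Lumen perfused at 0.2 ml/min with phosphate buffer (pH 5.4, 6.4 or 7.4) containing 100 µM drug plus FD-4. Luminal and vascular samples assayed by HPLC (UV 258 nm). Parameters normalized to 10 cm intestine. Mean ± S.D., n = 3–6.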

Data set [2] relates to Jejunum. The data set is described as follows: Drug uptake in Wistar rat jejunum pre-perfused with 400 uM CES inhibitor BNPP assessed as rate of drug disappearance at 100 uM at pH 6.4 by in-situ single-pass perfusion method. It is filed as ADME, tissue-based. The settings on record: in vivo. The essentials: (§2)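 Same in situ jejunal single-pass perfusion, with carboxylesterase blocked by pre-perfusing the lumen with 400 µM BNPP for 40 min. Then 100 µM drug in luminal phosphate buffer (pH 5.4 or 6.4) at 0.2 ml/min. Vascular Krebs–Henseleit (pH 7.4) at 2.5 ml/min. Luminal, vascular and tissue levels measured by HPLC. Rates are luminal disappearance and appearance in lumen or mesenteric vein. Mean ± S.D., n = 3.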

For data set [3], the system named is Jejunum. Kind of data set: Intracellular drug level in Wistar rat jejunum at 100 uM at pH 7.4 by in-situ single-pass perfusion method. The settings on record: in vivo, pH 7.4, 100 µM. The class given is ADME, tissue-based. An outline of the steps: as §1
The nature of data set [4]: Ratio of Vmax to Km for drug jejunal in Wistar rat jejunal S9 fraction assessed per mg protein.
The test system of data set [5] is Jejunum. The data set is described as follows: Drug hydrolysis in intact Wistar rat jejunum mucosal homogenate at 500 uM assessed per mg protein. It is filed as ADME, tissue-based. The settings on record: tissue homogenate. The essentials: (§3)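 Jejunal mucosal homogenate or S9 (HEPES pH 7.4/KCl) taken from intact jejunum, or after 40 min perfusion with or without 400 µM BNPP. Protein at 400 µg/ml incubated at 37°C with 500 µM drug. Added BNPP (100 or 1000 µM) pre-incubated 5 min. Temocaprilat formed measured by HPLC and given as nmol/min/mg protein and % of control. Mean ± S.D., n = 4.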

For data set [6], the system named is Jejunum. Kind of data set: Apparent absorption clearance in Wistar rat jejunum at 100 uM at pH 5.4 by in-situ single-pass perfusion method. It is filed as ADME, tissue-based. The conditions noted are these: in vivo, pH 5.4, 100 µM. The essentials: as §1
A short description of data set [7]: Permeability in Wistar rat jejunum at 100 uM at pH 5.4 by in-situ single-pass perfusion method. The class given is ADME, tissue-based. The conditions noted are these: other: in-situ single-pass perfusion of the jejunum, read-out: Peff (converted). The essentials: (§4)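 Rats fasted 18–24 h and anesthetized with intraperitoneal pentobarbital. Jejunal loop perfused at 0.2 ml/min with phosphate buffer (pH 5.4, 6.4 or 7.4) containing 100 μM drug and FD-4 (0.1 mg/ml). Vascular perfusate was Krebs–Henseleit bicarbonate buffer (pH 7.4) at 2.5 ml/min, segment kept at 37°C. Drug and metabolite measured by HPLC (UV 258 nm). Peff normalized to 10 cm intestine; mean ± S.D., n = 3–6.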

Data set [8] has as its system Jejunum. Kind of data set: Apparent absorption clearance in Wistar rat jejunum at 100 uM at pH 7.4 by in-situ single-pass perfusion method. The class given is ADME, tissue-based. The settings on record: in vivo, pH 7.4, 100 µM. The essentials: as §1
Data set [9] deals with Jejunum. The data set is described as follows: Intracellular drug level in Wistar rat jejunum treated with Temocaprilat at 100 uM at pH 7.4 by in-situ single-pass perfusion method. It is filed as ADME, tissue-based. The conditions noted are these: in vivo, pH 7.4, 100 µM.
A short description of data set [10]: Permeability in Wistar rat jejunum pre-perfused with 400 uM CES inhibitor BNPP at 100 uM at pH 5.4 by in-situ single-pass perfusion method. The class given is ADME, tissue-based. The conditions noted are these: other: in-situ single-pass perfusion of the jejunum, pH 5.4, with BNPP (CES inhibitor) 400 uM, read-out: Peff (converted). The essentials: (§5)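 Fasted, pentobarbital-anesthetized rats. Jejunum pre-perfused with BNPP (400 µM) for 40 min to inhibit CES. Lumen then perfused at 0.2 ml/min with 100 μM drug in phosphate buffer (pH 5.4 or 6.4). Vascular side received Krebs–Henseleit buffer (pH 7.4) at 2.5 ml/min. Luminal drug quantified by HPLC; Peff normalized to 10 cm segment; mean ± S.D., n = 3.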

The subject of data set [11] is Jejunum. Kind of data set: Apparent absorption clearance in Wistar rat jejunum pre-perfused with 400 uM CES inhibitor BNPP at 100 uM at pH 6.4 by in-situ single-pass perfusion method. The class given is ADME. The settings on record: in vivo, pH 6.4, 100 µM. An outline of the steps:
as §2

Data set [12] concerns Jejunum. Kind of data set: Drug uptake in Wistar rat jejunum pre-perfused with 400 uM CES inhibitor BNPP assessed as rate of temocaprilat disappearance at 100 uM at pH 6.4 by in-situ single-pass perfusion method. It is filed as ADME, tissue-based. The conditions noted are these: in vivo, pH 6.4, 100 µM. The essentials:
as §2

The nature of data set [13]: Permeability in Wistar rat jejunum pre-perfused with 400 uM CES inhibitor BNPP at 100 uM at pH 6.4 by in-situ single-pass perfusion method. The conditions noted are these: other: in-situ single-pass perfusion of the jejunum, pH 6.4, with BNPP (CES inhibitor) 400 uM, read-out: Peff (converted). It is filed as ADME, tissue-based. An outline of the steps:
as §5

For data set [14], the system named is Jejunum. Kind of data set: Intracellular drug level in Wistar rat jejunum pre-perfused with 400 uM CES inhibitor BNPP at 100 uM at pH 5.4 by in-situ single-pass perfusion method. The settings on record: in vivo, pH 5.4, 100 µM. It is filed as ADME, tissue-based. An outline of the steps: as §2
The test system of data set [15] is Jejunum. Kind of data set: Drug hydrolysis in perfused Wistar rat jejunum mucosal homogenate at 500 uM assessed per mg protein. The class given is ADME, tissue-based. The conditions noted are these: tissue homogenate. An outline of the steps: as §3
The subject of data set [16] is Jejunum. The data set is described as follows: Intracellular drug level in Wistar rat jejunum at 100 uM at pH 6.4 by in-situ single-pass perfusion method. The class given is ADME, tissue-based. The conditions noted are these: in vivo. An outline of the steps: as §1
The test system of data set [17] is Jejunum. The data set is described as follows: Drug hydrolysis in intact Wistar rat jejunum mucosal homogenate at 500 uM assessed per mg protein in presence of 1000 uM CES inhibitor BNPP. The class given is ADME, tissue-based. The settings on record: tissue homogenate. An outline of the steps:
as §3

The nature of data set [18]: Permeability in Wistar rat jejunum at 100 uM at pH 7.4 by in-situ single-pass perfusion method. The class given is ADME, tissue-based. The settings on record: other: in-situ single-pass perfusion of the jejunum, read-out: Peff (converted). An outline of the steps:
as §4

Data set [19] concerns Jejunum. Kind of data set: Intracellular drug level in Wistar rat jejunum treated with Temocaprilat at 100 uM at pH 6.4 by in-situ single-pass perfusion method. It is filed as ADME, tissue-based. The conditions noted are these: in vivo.
The test system of data set [20] is Jejunum. The data set is described as follows: Apparent absorption clearance in Wistar rat jejunum at 100 uM at pH 6.4 by in-situ single-pass perfusion method. The class given is ADME, tissue-based. The conditions noted are these: in vivo. The essentials: as §1
Data set [21] can be described thus: Drug hydrolysis in Wistar rat jejunal S9 fraction. It is filed as ADME, Jejunum. The essentials: (§6)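 Duodenal or jejunal mucosa from fasted rats homogenized in 50 mM HEPES (pH 7.4) with 1.15% KCl; S9 is the 9000 g supernatant. S9 pre-incubated 5 min at 37°C, then drug added at 10–500 µM final (1% DMSO). Run for 20 min, stopped with acetonitrile, temocaprilat formed measured by HPLC. Km and Vmax from Michaelis–Menten nonlinear fit. Inhibitor (1 mM BNPP) pre-incubated 5 min. Results as % of control.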

Data set [22] is described as follows: Drug hydrolysis in Wistar rat jejunal S9 fraction in presence of 1 mM CES inhibitor BNPP. It is filed as ADME, Jejunum. An outline of the steps: as §6
Data set [23] deals with Jejunum. Kind of data set: Apparent hydrolytic clearance in Wistar rat jejunum at 100 uM at pH 6.4 by in-situ single-pass perfusion method. The class given is ADME, tissue-based. The conditions noted are these: in vivo, pH 6.4, 100 µM. An outline of the steps: as §1
Data set [24] is described as follows: Ratio of Vmax to Km for drug hydrolysis in Wistar rat duodenal S9 fraction assessed per mg protein. It is filed as ADME, Duodenum. The essentials:
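Duodenal or jejunal mucosal S9 (9000 g supernatant) in 50 mM HEPES pH 7.4, pre-incubated 5 min at 37°C. Substrate added at 10–500 µM final in 1% DMSO and incubated 20 min; stopped with acetonitrile. Temocaprilat formation measured by HPLC. Km and Vmax from nonlinear Michaelis–Menten fit; intrinsic clearance as Vmax/Km; mean ± S.D.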

With `CCOC(=O)[C@H](CCc1ccccc1)N[C@H]1CS[C@H](c2cccs2)CN(CC(=O)O)C1=O` [TEMOCAPRIL], the CL with Jejunum [1] came out at 34.4 µL/min; in the data set on Jejunum [2], 2.44 nmol/min; in the data set on Jejunum [12] it was 1.17 nmol/min; in the data set with Jejunum [23] it was 35.4 µL/min. Also, the Drug uptake was determined as 1.02 nmol/g in the data set with Jejunum [3]; 17.6 nmol/g with Jejunum [9]; 20.6 nmol/g with Jejunum [14]; 1.83 nmol/g in the data set on Jejunum [16]; 18.1 nmol/g with Jejunum [19]. Moreover, the figures for the Vmax/Km in data set [4] and in data set [24] were 108 µL/min and 109 µL/min, respectively. The figures for the Drug degradation in the data set with Jejunum [5], with Jejunum [15] and in the data set on Jejunum [17] were 4.17 nmol/min, 3.96 nmol/min and 1.97 nmol/min, respectively. The “CL(app)” value is 3.59 µL/min in the data set on Jejunum [6], 1.23 µL/min in the data set with Jejunum [8], 7.64 µL/min in the data set with Jejunum [11] and 1.59 µL/min with Jejunum [20]. The Papp at 100 µM in data set [7] was 76 ×10⁻⁶ cm/s; in [10], 49.8 ×10⁻⁶ cm/s; in data set [13] it was 38.7 ×10⁻⁶ cm/s; in data set [18] it was 54.2 ×10⁻⁶ cm/s. Besides, the Km in data set [21] was determined as 47.3 µM. Also, the Stability result in [22] is “Stable”.

Broadly, the Km is the concentration of substrate that gives half-maximal velocity.

For the origin of these results see ChEMBL document CHEMBL3526140, “Prediction of human intestinal absorption of the prodrug temocapril by in situ single-pass perfusion using rat intestine with modified hydrolase activity” (Drug Metab Dispos, 2011).
